Assay results published in ChEMBL document CHEMBL1142241, “Atropisomeric 3-(beta-hydroxyethyl)-4-arylquinolin-2-ones as Maxi-K potassium channel openers” (J Med Chem, 2007).
Where “and” joins values, the source holds several entries; their conditions need not be identical. Equal entries are not always repeated.

Experiments:
[1] = target: Calcium-activated potassium channel subunit alpha-1 (Homo sapiens) (UniProt Q12791); experiment: Activity at human maxi-K hSlo channel expressed in Xenopus oocytes assessed as increase in maxi k current at 20 uM relative to iberiotoxin; format: cell-based; conditions: Oocyte
Procedure, shortened: (§1)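 Xenopus oocytes injected with 50 ng hSlo cRNA, recorded 2–5 days post-injection. Outward K+ currents evoked from a holding potential of -60 mV over -40 to +140 mV in 20 mV depolarizing steps. Compound applied for 5 min in at least 4–5 oocytes, then 100 nM iberiotoxin for 10 min. Values are % IbTX-sensitive current at peak effect, drug-free control = 100%.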

[2] = target: Calcium-activated potassium channel subunit alpha-1 (Homo sapiens) (UniProt Q12791); experiment: Activity at human maxi-K hSlo channel expressed in Xenopus oocytes assessed as increase in maxi k current at 5 uM relative to iberiotoxin; format: cell-based; conditions: Oocyte; procedure, shortened: as §1
[3] = test system: Serum; experiment: Stability in human serum at 1 mM in 37 degC upto 30 hrs; format: ADME, cell-free; conditions: 1000 µM
Procedure, shortened: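 Pooled human serum prewarmed 5 min at 37 °C; test agent added from 0.1 M DMSO stock to final 1 mM in serum with 1% DMSO, held at 37 °C. Racemization followed by supercritical fluid chromatography on a chiral column over 30 h.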

[4] = target: Calcium-activated potassium channel subunit alpha-1 (Homo sapiens) (UniProt Q12791); experiment: Activity at human maxi-K hSlo channel expressed in Xenopus oocytes assessed as increase in maxi k current at 10 uM relative to iberiotoxin; format: cell-based; conditions: Oocyte; procedure, shortened: as §1

Calcium-activated potassium channel subunit alpha-1 (Homo sapiens), sequence (Q12791 whole entry): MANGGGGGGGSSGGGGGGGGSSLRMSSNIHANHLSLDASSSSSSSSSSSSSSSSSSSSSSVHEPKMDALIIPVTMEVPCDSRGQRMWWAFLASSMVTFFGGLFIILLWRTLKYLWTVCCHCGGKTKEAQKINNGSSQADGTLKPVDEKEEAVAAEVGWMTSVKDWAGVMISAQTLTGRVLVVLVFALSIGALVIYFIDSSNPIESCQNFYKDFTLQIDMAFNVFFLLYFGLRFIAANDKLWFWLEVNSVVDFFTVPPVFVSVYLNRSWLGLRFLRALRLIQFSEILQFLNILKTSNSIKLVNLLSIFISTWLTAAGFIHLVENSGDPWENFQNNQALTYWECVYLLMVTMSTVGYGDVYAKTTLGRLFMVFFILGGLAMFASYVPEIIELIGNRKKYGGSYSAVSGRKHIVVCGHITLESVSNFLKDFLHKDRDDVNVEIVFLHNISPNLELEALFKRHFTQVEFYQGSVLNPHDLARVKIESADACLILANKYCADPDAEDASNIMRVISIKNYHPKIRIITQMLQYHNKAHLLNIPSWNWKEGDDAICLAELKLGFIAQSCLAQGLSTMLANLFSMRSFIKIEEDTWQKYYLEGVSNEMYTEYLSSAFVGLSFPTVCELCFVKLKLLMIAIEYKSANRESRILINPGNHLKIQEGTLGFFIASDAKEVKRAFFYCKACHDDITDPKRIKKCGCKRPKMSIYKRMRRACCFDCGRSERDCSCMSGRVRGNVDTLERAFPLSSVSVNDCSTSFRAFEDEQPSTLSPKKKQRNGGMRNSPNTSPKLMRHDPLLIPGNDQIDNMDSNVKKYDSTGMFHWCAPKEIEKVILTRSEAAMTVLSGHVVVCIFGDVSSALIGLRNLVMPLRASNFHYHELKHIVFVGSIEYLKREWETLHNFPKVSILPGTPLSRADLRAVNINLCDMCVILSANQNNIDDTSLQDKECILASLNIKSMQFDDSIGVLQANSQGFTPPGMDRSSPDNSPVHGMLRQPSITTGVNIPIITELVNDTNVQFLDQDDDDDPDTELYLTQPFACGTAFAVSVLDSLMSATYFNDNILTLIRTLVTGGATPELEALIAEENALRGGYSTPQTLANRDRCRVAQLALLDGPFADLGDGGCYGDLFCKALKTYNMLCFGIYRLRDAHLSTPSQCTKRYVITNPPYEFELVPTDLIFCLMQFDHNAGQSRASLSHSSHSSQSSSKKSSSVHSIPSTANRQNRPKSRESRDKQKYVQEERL

Row | SMILES | Activity [1] | Activity [2] | Stability [3] | Activity [4]
1 | Cn1c(=O)c(CCO)c(-c2cc(Cl)cc(CC(O)CO)c2O)c2cc(C(F)(F)F)ccc21 (stereo not given) | 112% |  |  | 
2 | CC(C)Cc1cc(Cl)cc(-c2c(CCO)c(=O)n(C)c3ccc(C(F)(F)F)cc23)c1O |  | 96.5% |  | 
3 | O=c1[nH]c2ccc(C(F)(F)F)cc2c(-c2cc(Cl)ccc2O)c1CCO [BMS-223131] | 253% |  | Stable | 214% and 292% and 259%
4 | Cn1c(=O)c(CCO)c(-c2cc(Cl)cc(CCCO)c2O)c2cc(C(F)(F)F)ccc21 | 164% |  |  | 
5 | Cn1c(=O)c(CCO)c(-c2cc(Cl)ccc2O)c2cc(C(F)(F)F)ccc21 | 296% |  |  | 361% and 184% and 257%
6 | CCCc1cc(Cl)cc(-c2c(CCO)c(=O)n(C)c3ccc(C(F)(F)F)cc23)c1O |  |  |  | 127%
7 | C=C(C)Cc1cc(Cl)cc(-c2c(CCO)c(=O)n(C)c3ccc(C(F)(F)F)cc23)c1O |  |  |  | 114%
